Source: BindingDB's records for doi:10.1021/jm970730q (Tulane University School of Medicine, 1998)
Positions of bridges follow the written chain, without caps; N, C: chain ends. Non-standard residues stand in square brackets, D forms with d. Residues, ends and D or L forms follow the SMILES beside them. Dip = N[C@H](C(=O)O)C(c1ccccc1)c1ccccc1; 2Nal = N[C@@H](Cc1ccc2ccccc2c1)C(=O)O; 3Pal = N[C@@H](Cc1cccnc1)C(=O)O

What was measured:
[1] = target: Somatostatin receptor type 1 (Homo sapiens, UniProt P30872); test: Binding affinity towards cloned human somatostatin 1 (hsst) receptor
Chain of Somatostatin receptor type 1 (P30872 whole entry): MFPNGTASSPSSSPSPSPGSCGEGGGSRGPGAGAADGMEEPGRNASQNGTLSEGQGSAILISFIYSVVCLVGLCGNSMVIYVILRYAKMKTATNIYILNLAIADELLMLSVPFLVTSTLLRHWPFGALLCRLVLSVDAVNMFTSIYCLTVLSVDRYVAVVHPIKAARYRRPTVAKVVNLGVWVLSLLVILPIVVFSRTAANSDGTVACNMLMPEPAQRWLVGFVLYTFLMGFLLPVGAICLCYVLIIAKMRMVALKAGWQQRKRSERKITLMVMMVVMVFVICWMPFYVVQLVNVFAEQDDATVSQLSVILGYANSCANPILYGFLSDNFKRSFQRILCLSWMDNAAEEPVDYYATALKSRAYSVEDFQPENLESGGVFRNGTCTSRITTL
Summary of the method: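 Membranes from CHO-K1 cells stably transfected with the human receptor subtype (calcium phosphate transfection, G418 selection), homogenised and washed in Tris-HCl. Separated by filtration on PEI-soaked GF/C filters; nonspecific binding with 1.0 µM SRIF.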

[2] = target: Somatostatin receptor type 4 (Homo sapiens, UniProt P31391); test: Binding affinity towards cloned human somatostatin 4 (hsst) receptor
Chain of Somatostatin receptor type 4 (P31391 whole entry): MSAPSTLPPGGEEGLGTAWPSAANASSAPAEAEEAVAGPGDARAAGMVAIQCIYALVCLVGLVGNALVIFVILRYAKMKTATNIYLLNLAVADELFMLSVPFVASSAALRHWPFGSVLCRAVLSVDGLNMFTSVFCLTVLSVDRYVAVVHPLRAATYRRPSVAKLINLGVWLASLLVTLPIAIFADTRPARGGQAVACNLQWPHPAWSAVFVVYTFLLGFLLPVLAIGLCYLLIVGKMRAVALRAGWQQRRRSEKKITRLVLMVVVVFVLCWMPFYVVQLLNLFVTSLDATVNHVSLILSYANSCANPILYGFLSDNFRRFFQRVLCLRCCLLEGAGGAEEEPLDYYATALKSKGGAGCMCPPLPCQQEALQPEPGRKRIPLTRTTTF

IC50 [1] [µM] | IC50 [2] [µM] | Structure (SMILES)
1 | 1 | CC(C)[C@@H]1NC(=O)[C@H](CCCCN)NC(=O)[C@@H](Cc2c[nH]c3ccccc23)NC(=O)[C@H](Cc2cccnc2)NC(=O)[C@H](NC(=O)[C@@H](N)C(c2ccccc2)c2ccccc2)CSSC[C@@H](C(=O)N[C@H](C(N)=O)C(c2ccccc2)c2ccccc2)NC1=O [H-Dip-cyclo[DCys-Pal-DTrp-Lys-Val-Cys]-Dip-NH2] (H-[Dip][dC][3Pal][dW]KVC[Dip]-NH2; disulfide 2-7)
– | 1 | CC(C)[C@@H]1NC(=O)[C@H](CCCCN)NC(=O)[C@@H](Cc2c[nH]c3ccccc23)NC(=O)[C@H](Cc2c[nH]cn2)NC(=O)[C@H](NC(=O)[C@@H](N)C(c2ccccc2)c2ccccc2)CSSC[C@@H](C(=O)N[C@@H](Cc2ccc3ccccc3c2)C(N)=O)NC1=O [H-Dip-cyclo[DCys-His-DTrp-Lys-Val-Cys]-Nal-NH2] (H-[Dip][dC]H[dW]KVC[2Nal]-NH2; disulfide 2-7)
1 | – | CC(C)[C@@H]1NC(=O)[C@H](CCCCN)NC(=O)[C@@H](Cc2c[nH]c3ccccc23)NC(=O)[C@H](Cc2c[nH]cn2)NC(=O)[C@H](NC(=O)[C@@H](N)C(c2ccccc2)c2ccccc2)CSSC[C@@H](C(=O)N[C@H](C(N)=O)C(c2ccccc2)c2ccccc2)NC1=O [H-Dip-cyclo[DCys-His-DTrp-Lys-Val-Cys]-Dip-NH2] (H-[Dip][dC]H[dW]KVC[Dip]-NH2; disulfide 2-7)
